Tb hexokinase – Trypanosoma brucei hexokinase 1 inhibitors, primary screen, biochemical, G6PDH-coupled NADH absorbance, MLSCN library; hexokinase 1 [Trypanosoma brucei]; recombinant TbHK1, G6PDH-coupled NADH A340; inhibition, % at 10 µM; actives 0.11% (n = 220,000); AID 1430, 2008;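 active = inhibition of 50% or more in the single-dose primary screen; inactive = inhibition below 50%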
Insulin prom up – insulin promoter activators in MIN6 cells, imaging, high-content screening, mouse beta cells. actives 0.3% (n = 190,000). z-score at 5 µM. MIN6 insulin promoter-GFP reporter; hits give high values;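 active = z-score above 3 at 5 µM with at least 500 cells counted in the well; inconclusive = wells under 500 cells, flagged as cytotoxic or low count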
b-catenin transl – modulators of beta-catenin nuclear translocation, primary screen, imaging, HeLa cells, immunofluorescence, high-content; nuclear translocation activity, % at 5 µM; actives 0.3% (n = 190,000); AID 1665, 2009;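 active = nuclear translocation activity above 50% at 5 µM, with a well cell count of 50 or more; inconclusive = wells under 50 cells across six images, flagged as toxic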;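 also: per-cell ratio of nuclear to cytoplasmic median beta-catenin stain intensity; plate controls were DMSO negative control for no effect and GSK-3 inhibitor IX positive control for full effect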
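Technique: fluorescence imaging of beta-catenin antibody stain plus DAPI / Material: human HeLa cell line / Incubation: compound treatment 24 h, 37°C, 5% CO2 / Read-out basis: % activation of per-cell nuclear versus cytoplasmic median beta-catenin signal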
Autophagy HCS – autophagy modulators in MEF cells, primary screen, imaging, high-content, MEF GFP-LC3; MEF GFP-LC3 puncta imaging; test concentration mostly 10 µM; calls only at 10 µM (by protocol); actives 0.98% (n = 190,000); AID 463193, 2010;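 active = percentage of spot-positive cells more than 3 SD above its plate mean, without a fluorescence outlier flag or 80% toxicity; inconclusive = no clear call, values can overlap the other calls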;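 also: spot-positive cell cutoff set from DMSO-treated cells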
MT stabilizer – microtubule stabilizers in HeLa cells, primary screen, imaging, high-content imaging; HeLa tubulin immunostaining HCS, 24 h; share of cells brighter than vehicle mean+2SD; % tubulin-high responders, % at 10 µM; actives 0.83% (n = 200,000); AID 2205, 2009;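 active = plate Z-score above 3 for both tubulin-high and condensed-nucleus cell shares, with cell loss under 80%, at 10 µM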;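 also: anti alpha tubulin signal scored within the nucleus-defined area of each cell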
An asterisk follows results filed as active; i = inactive; ? = inconclusive; / = no result shown; + = active, no number. A selection: hits, their analogues and other compounds. The true share with any hit is near 1.9%.

SMILES	Tb hexokinase	Insulin prom up	b-catenin transl	Autophagy HCS	MT stabilizer
C=C1C(=O)[C@@]23[C@H](O)C[C@@H]4C(C)(C)CC[C@H](O)[C@@]4(C)[C@@H]2CC[C@@H]1[C@H]3O	-1	?	/	i	25*
CCC(C)[C@H](NC(=O)NCc1ccc(S(N)(=O)=O)cc1)C(=O)O (some centres not stated)	-1	0.36	1	/	/
CCc1ccc(NC(=S)NNC(=O)c2ccccc2OC(F)F)cc1	7	-0.81	13	i	16*
O=S(=O)([N-]c1nc2ccccc2nc1-n1cc[n+](Cc2ccccc2)c1)c1ccc(Br)cc1	-15	0.77	1	/	/
O=C(COC(=O)c1ccc(NS(=O)(=O)c2cccs2)cc1O)NCc1ccccc1	-7	-0.19	76*	i	24*
COc1ccc(C(C(=O)NC2CCCC2)N(C(=O)c2ccoc2C)c2ccc(C)c(C)c2)cc1 (configuration not stated)	4	-1.7	-1	i	7
O=S1(=O)c2ccccc2C(CCO)N1Cc1ccccc1 (configuration not stated)	-10	-0.54	0	/	/
O=c1c(Cl)nc2cc(Cl)ccc2n1CCNc1ncc(C(F)(F)F)cc1Cl	-3	-1.7	0	+	2
Cc1ccc(NC2CC(C)NC(=S)N2)cc1 (configuration not stated)	-9	-0.79	-1	/	/
CSc1ccc(C(=O)C2CCCN(Cc3ccc(N4CCNC4=O)cc3)C2)cc1 (configuration not stated)	-22	-1.1	7	i	14*
COc1ccc(NC(=O)CSc2nc3ccccc3c3nc4ccccc4n23)cc1	-5	/	28	i	25*
O=C(Nc1ccc(N2CCOCC2)cc1)c1ccc(S(=O)(=O)NCc2ccco2)cc1	-3	-0.34	0	/	/
O=C(Cc1nc(-c2ccc([N+](=O)[O-])cc2)cs1)Nc1ccccc1	3	8.6*	0	i	2
CCOc1ccc(NC(=O)c2nsc(Cl)c2Cl)cc1	-4	-0.1	-1	+	3
CN(C)C(CNC(=O)c1cc(S(=O)(=O)N(C)c2ccccc2)ccc1Cl)c1cccs1 (configuration not stated)	0	-0.11	3	i	2
N#CC1(NC(=O)CN2CCc3ccccc3C2)CCCC1	-10	-0.17	0	i	2
O=C(NCc1ccccc1)c1noc2c1CCCCC2	-5	0.22	4	+	4
CC(=O)c1c(C)[nH]c(C(=O)N2CCc3ccccc32)c1C	-14	0.77	-2	i	2
CC1=C(C)CC(C(=O)Nc2ccc3c(c2)OCO3)C(C(=O)O)C1 (configuration not stated)	0	0.42	0	i	2
COc1ccc(CN(C(=O)c2ccco2)c2ccc(C)c(C)c2)cc1	1	/	19	i	16*
COc1ccc(N/N=C(\C=N\O)C(=O)c2ccc(OC)cc2)cc1	-7	-0.68	/	+	38*
COC(=O)/C=c1/s/c(=C(/C#N)C(=O)NCc2ccccc2)n(-c2ccccc2)c1=O	-26	0.07	/	i	3
Cc1ccc(-n2c(O)c(/C=N/NC(=O)C3COc4ccccc4O3)c3ccccc3c2=O)cc1 (configuration not stated)	25	3.1*	/	i	2
CN1C(C(=O)NCc2ccccc2)CC2Cn3c(nc4cc5ccccc5cc43)C21 (configuration not stated)	-17	-0.27	1	/	/
CN(C)c1ccc(/C=C2\SC(=O)N(CCc3nnc(N)s3)C2=O)cc1	-4	3.3*	4	/	/
O=c1cc(-c2ccccc2)[nH]c2nc3ccccc3n12	-4	1.3	1	i	44*
N#C/C(=C/c1ccc(-c2cc(C(=O)O)cc(C(=O)O)c2)o1)c1nc2ccccc2s1	-4	3*	-2	i	1
Cc1ccc(O)c(C(=O)c2cnn(C(=O)COc3ccccc3C#N)c2)c1	4	0.11	0	/	/
CCNC(=O)CN1C(=O)NC(Cc2ccccc2)(Cc2ccccc2)C1=O	6	-0.28	-1	i	3
CCC(CC)C(=O)NCc1ccc(OC)cc1	-5	1.1	-4	i	4
